Assays:
Test in all cases: chemiluminescence
Assay type in all cases: binding
[1] = biological target: TcYcgR; conditions: read-out: KD^a; 50 nM protein; 50 mM HEPES pH 7.2, 100 mM KCl, 10 mM DTT, 0.1% BSA; 28 °C
Procedure, shortened: (§1)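 Purified from E. coli co-expressing the c-di-GMP phosphodiesterase PdeH. Biosensor (YcgR domain inserted at the 91/92 site of split RLuc8) at 50 nM with c-di-GMP in 100 µL, equilibrated ≥10 min at 28 °C. Injected 20 µL of 60 µM coelenterazine-h in 50 mM HEPES pH 7.2, 100 mM KCl, 300 mM ascorbate. Total luminescence integrated 10 s after a 3 s delay.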

[2] = biological target: TbYcgR; conditions: read-out: KD^a; 50 nM protein; 50 mM HEPES pH 7.2, 100 mM KCl, 10 mM DTT, 0.1% BSA; 28 °C
Procedure, shortened: as §1

[3] = biological target: T1, EcYcgR (Escherichia coli, UniProt P76010)
T1 sequence (P76010 1-244): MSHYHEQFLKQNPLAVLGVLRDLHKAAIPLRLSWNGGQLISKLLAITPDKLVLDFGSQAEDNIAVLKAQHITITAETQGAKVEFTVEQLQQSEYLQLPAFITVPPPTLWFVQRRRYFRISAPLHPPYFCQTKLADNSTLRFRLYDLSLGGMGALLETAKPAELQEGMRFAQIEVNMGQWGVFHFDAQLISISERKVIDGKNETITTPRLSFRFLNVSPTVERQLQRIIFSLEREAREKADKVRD
Procedure, shortened: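 Then 20 µL of 60 µM coelenterazine-h (in HEPES/KCl/300 mM ascorbate, equilibrated at RT for at least 30 min) was injected. Total luminescence was integrated for 10 s after a 3 s delay at 28 °C.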

[4] = biological target: TmYcgR; conditions: read-out: KD^a; 50 nM protein; 50 mM HEPES pH 7.2, 100 mM KCl, 10 mM DTT, 0.1% BSA; 28 °C
Procedure, shortened: as §1

[5] = biological target: ToYcgR; conditions: read-out: KD^a; 50 nM protein; 50 mM HEPES pH 7.2, 100 mM KCl, 10 mM DTT, 0.1% BSA; 28 °C
Procedure, shortened: as §1

[6] = biological target: BtYcgR; conditions: read-out: KD^a; 50 nM protein; 50 mM HEPES pH 7.2, 100 mM KCl, 10 mM DTT, 0.1% BSA; 28 °C
Procedure, shortened: as §1

[7] = biological target: TuYcgR; conditions: read-out: KD^a; 50 nM protein; 50 mM HEPES pH 7.2, 100 mM KCl, 10 mM DTT, 0.1% BSA; 28 °C
Procedure, shortened: as §1

[8] = biological target: CpYcgR; conditions: read-out: KD^a; 50 nM protein; 50 mM HEPES pH 7.2, 100 mM KCl, 10 mM DTT, 0.1% BSA; 28 °C
Procedure, shortened: as §1

[9] = biological target: PtYcgR; conditions: read-out: KD^a; 50 nM protein; 50 mM HEPES pH 7.2, 100 mM KCl, 10 mM DTT, 0.1% BSA; 28 °C
Procedure, shortened: as §1

[10] = biological target: CbYcgR; conditions: read-out: KD^a; 50 nM protein; 50 mM HEPES pH 7.2, 100 mM KCl, 10 mM DTT, 0.1% BSA; 28 °C
Procedure, shortened: as §1

[11] = biological target: BvYcgR; conditions: read-out: KD^a; 50 nM protein; 50 mM HEPES pH 7.2, 100 mM KCl, 10 mM DTT, 0.1% BSA; 28 °C
Procedure, shortened: as §1

[12] = biological target: DnYcgR; conditions: read-out: KD^a; 50 nM protein; 50 mM HEPES pH 7.2, 100 mM KCl, 10 mM DTT, 0.1% BSA; 28 °C
Procedure, shortened: as §1

`Nc1nc2c(ncn2[C@@H]2O[C@@H]3COP(=O)(O)O[C@H]4[C@@H](O)[C@H](n5cnc6c(=O)[nH]c(N)nc65)O[C@@H]4COP(=O)(O)O[C@H]3[C@H]2O)c(=O)[nH]1` [c-di-GMP] showed a Kd [1] of 59 ± 2 nM, a Kd [2] of under 50 nM and a Kd [3] of 354 ± 18 nM. It also gave a Kd [4] of under 50 nM, a Kd [5] of 379 ± 23 nM and a Kd [6] of 286 ± 17 nM. The Kd [7] was under 50 nM, the Kd [8] was under 50 nM and the Kd [9] was under 50 nM. It also gave a Kd [10] of under 50 nM, a Kd [11] of 105 ± 2 nM and a Kd [12] of 303 ± 15 nM.
